Assay [1] relates to Escherichia coli. In words: Antibacterial activity against Escherichia coli. It counts as functional.
The test system of assay [2] is Morganella morganii. In words: Bacteriostatic activity against Morganella morganii UM573 incubated for 24 hrs by time-kill assay. It counts as functional, organism-based. Summed up: (§1)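 Log-phase cultures (~5×10^6 CFU mL−1) in cation-adjusted Mueller–Hinton broth at 37 °C are given drugs alone or combined at ¼ MIC; untreated growth is the control. At 0, 4, 8, 12 and 24 h, samples are diluted […] in 0.7% NaCl, 100 µL is plated on Mueller–Hinton agar overnight at 37 °C, and colonies are counted. Three repeats, mean reported.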

Assay [3] has as its system Morganella morganii. The assay can be described thus: Antibacterial activity against Morganella morganii UM869 assessed as efflux pump inhibition by measuring mean fluorescence intensity incubated for 30 mins by EtBr staining based assay. It counts as functional, organism-based. Summed up: (§2)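 Isolates grown in LB broth and adjusted to 0.5 McFarland. Cultures with no drug, CCCP or test agent (fraction of each agent's MIC per isolate) were shaken 30 min at 37 °C, then swabbed cartwheel-style onto TSA plates containing EtBr 2.5 mg L⁻¹ and incubated 18 h at 37 °C. Swab fluorescence was imaged and mean intensity compared by Student's t-test. K. pneumoniae ATCC13882 and SDL79 served as controls.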

The test system of assay [4] is Morganella morganii. The assay can be described thus: Bacteriostatic activity against Morganella morganii UM869 incubated for 24 hrs by time-kill assay. It counts as functional, organism-based. Summed up: as §1
Assay [5] deals with Klebsiella pneumoniae. The assay can be described thus: Synergistic antibacterial activity against Klebsiella pneumoniae UK48 in presence of colistin by checkerboard assay. It counts as functional. Summed up:
(§3)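 Checkerboard run in triplicate in cation-supplemented Mueller–Hinton broth. Colistin 512 to 1 µg mL−1 is crossed with argatroban 256 to 2 µg mL−1. Inoculum is ~5–6×10^5 CFU mL−1, incubated 37 °C for 24 h. ΣFIC = C_A/MIC_A + C_B/MIC_B, where C is each drug's concentration in combination at the MIC well.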

The subject of assay [6] is Morganella morganii. The assay can be described thus: Antibacterial activity against Morganella morganii UM573 incubated for 16 to 18 hrs by broth microdilution method. It counts as functional. As to conditions: time 16-18 hrs. Summed up:
(§4)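 CLSI broth microdilution in cation-adjusted Mueller–Hinton broth, inoculum 5×10^5 CFU mL−1. Ranges tested: colistin 1024–2 μg mL−1, CCCP 80–1 μg mL−1, argatroban 1024–2 μg mL−1. Incubation is 37 °C for 16–18 h. Growth is visualized with triphenyl tetrazolium chloride, and the MIC is interpreted by CLSI breakpoint criteria.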
In general terms: Broth dilution looks for growth in wells or tubes with falling amounts of substance.

For assay [7], the system named is Klebsiella pneumoniae. The assay can be described thus: Antibacterial activity against Klebsiella pneumoniae UK48 assessed as efflux pump inhibition by measuring mean fluorescence intensity incubated for 30 mins by EtBr staining based assay. It counts as functional, organism-based. In a few lines: as §2
Assay [8] deals with Morganella morganii. The assay can be described thus: Antibacterial activity against Morganella morganii UM573 assessed as efflux pump inhibition by measuring mean fluorescence intensity incubated for 30 mins by EtBr staining based assay. It counts as functional, organism-based. Summed up: as §2
In assay [9] the test system is Klebsiella pneumoniae. In words: Bacteriostatic activity against Klebsiella pneumoniae UK48 incubated for 24 hrs by time-kill assay. It counts as functional, organism-based. In a few lines: as §1
Assay [10] has as its system Morganella morganii. The assay can be described thus: Synergistic antibacterial activity against Morganella morganii UM573 in presence of colistin by checkerboard assay. It counts as functional. In a few lines: as §3
Assay [11] has as its system Morganella morganii. In words: Synergistic antibacterial activity against Morganella morganii UM869 in presence of colistin by checkerboard assay. It counts as functional. Summed up: as §3
Assay [12] has as its system Klebsiella pneumoniae. The assay can be described thus: Antibacterial activity against Klebsiella pneumoniae UK48 incubated for 16 to 18 hrs by broth microdilution method. It counts as functional. As to conditions: time 16-18 hrs. Summed up:
as §4

Assay [13] deals with Morganella morganii. In words: Antibacterial activity against Morganella morganii UM869 incubated for 16 to 18 hrs by broth microdilution method. It counts as functional. Particulars: time 16-18 hrs. In a few lines:
as §4

Assay [14] has as its system Escherichia coli. The assay can be described thus: Antibacterial activity against Escherichia coli by broth dilution method. It counts as functional.
For assay [15], the system named is Escherichia coli. The assay can be described thus: Antibacterial activity against Escherichia coli BW25113. It counts as functional.
Assay [16] has as its system Escherichia coli. The assay can be described thus: Antibacterial activity against Escherichia coli ATCC 35218. It counts as functional.
The subject of assay [17] is Escherichia coli. The assay can be described thus: Antibacterial activity against Escherichia coli AG100A. It counts as functional.
In assay [18] the test system is Escherichia coli. The assay can be described thus: Antibacterial activity against Escherichia coli APEC_O2. It counts as functional.

In general, MIC refers to the smallest concentration in the dilution series that meets the test's criterion for growth inhibition.

In brackets after ≈: the same amount, converted by molar mass. Activity calls are given as the source filed them.

As for `CC1(C)Cc2c(C#N)c(SCCc3ccccc3)nc(N3CCOCC3)c2CO1`, in the assay with Escherichia coli [1], the lowest concentration to inhibit growth (MIC) was 4.05 µg/mL (≈ 9.89 µM).
Regarding `C[C@@H]1CNc2c(cccc2S(=O)(=O)N[C@@H](CCCNC(=N)N)C(=O)N2CC[C@@H](C)C[C@@H]2C(=O)O)C1`, the result in the assay with Morganella morganii [2], in the assay on Morganella morganii [4] and with Klebsiella pneumoniae [9] was inactive. The result in the assay on Morganella morganii [3], with Klebsiella pneumoniae [7] and with Morganella morganii [8] was Active. The MIC in the assay on Klebsiella pneumoniae [5] was 64 µg/mL; against Morganella morganii [6], at least 512 µg/mL; in the assay on Morganella morganii [10] it was 128 µg/mL; in the assay with Morganella morganii [11], 128 µg/mL; with Klebsiella pneumoniae [12], at least 512 µg/mL; against Morganella morganii [13], at least 512 µg/mL.
`O=C(Nc1ccccc1)c1ccccc1C(=O)Nc1ccccc1` registered an MIC with Escherichia coli [14] of 64 µg/mL (≈ 202 µM).
As for `CN(C)CCC=C1c2ccccc2CCc2ccccc21` [AMITRIPTYLINE], in the assay with Escherichia coli [15], the minimum inhibitory concentration (MIC) turned out to be 444 µg/mL (≈ 1600 µM).
Regarding `C[C@H]1[C@@H](O)O[C@@H]2O[C@@]3(C)CC[C@H]4[C@H](C)CC[C@@H]1[C@@]24OO3` [ARTENIMOL], the MIC with Escherichia coli [16] turned out to be 1020 µg/mL (≈ 3600 µM).
On to `C[C@H]1[C@H](OC(=O)CCC(=O)O)O[C@@H]2O[C@@]3(C)CC[C@H]4[C@H](C)CC[C@@H]1[C@@]24OO3` [ARTESUNATE], for which 4100 µg/mL (≈ 10700 µM) was the least that counted as inhibitory with Escherichia coli [16] (MIC).
Regarding `N#CC(C#N)=NNc1cccc(Cl)c1` [CARBONYL CYANIDE M-CHLOROPHENYLHYDRAZONE], the result with Morganella morganii [2], with Morganella morganii [3], with Morganella morganii [4], in the assay with Klebsiella pneumoniae [7], with Morganella morganii [8] and with Klebsiella pneumoniae [9] was Active. Further, the MIC in the assay with Morganella morganii [6] worked out at 20 µg/mL (≈ 97.7 µM); in the assay on Klebsiella pneumoniae [12], 5 µg/mL (≈ 24.4 µM); against Morganella morganii [13], 20 µg/mL (≈ 97.7 µM).
Compound `CN(C)CCCN1c2ccccc2Sc2ccc(Cl)cc21` [CHLORPROMAZINE] registered an MIC with Escherichia coli [15] of 256 µg/mL (≈ 803 µM).
The compound `O=c1c(-c2ccc(O)cc2)coc2cc(O)ccc12` [DAIDZEIN] displayed an MIC with Escherichia coli [1] of 16 µg/mL (≈ 62.9 µM).
`OC(c1cc(-c2ccc(C(F)(F)F)cc2)nc(C(F)(F)F)c1)C1CCCCN1` (centres undefined) [ENPIROLINE] yielded a minimal inhibitory concentration (MIC) against Escherichia coli [14] of 20.2 µg/mL (≈ 50 µM).
Consider `CC[C@H]1OC(=O)[C@H](C)[C@@H](O[C@H]2C[C@@](C)(OC)[C@@H](O)[C@H](C)O2)[C@H](C)[C@@H](O[C@@H]2O[C@H](C)C[C@H](N(C)C)[C@H]2O)[C@](C)(O)C[C@@H](C)C(=O)[C@H](C)[C@@H](O)[C@]1(C)O` [ERYTHROMYCIN], for which the minimum inhibitory concentration (MIC) in the assay on Escherichia coli [1] is 367 µg/mL (≈ 500 µM).
The compound `CC(C)=CCC/C(C)=C/CO` [GERANIOL] yielded an MIC against Escherichia coli [17] of 64 µg/mL (≈ 415 µM).
As for `CC[n+]1c(-c2ccccc2)c2cc(N)ccc2c2ccc(N)cc21` [HOMIDIUM], inhibition of growth in the assay with Escherichia coli [1] (MIC) required 512 µg/mL.
Compound `CC(=O)NC[C@H]1CN(c2ccc(N3CCOCC3)c(F)c2)C(=O)O1` [LINEZOLID] displayed a minimal inhibitory concentration (MIC) against Escherichia coli [1] of 512 µg/mL (≈ 1520 µM).
For the compound `O=c1c2cc(O)c(O)cc2oc2cc(O)c([C@@H]3O[C@H](CO)[C@@H](O)[C@H](O)[C@H]3O)c(O)c12` [MANGIFERIN], the minimum inhibitory concentration (MIC) against Escherichia coli [15] was 512 µg/mL (≈ 1210 µM).
Compound `O=C(Cc1cccs1)N[C@@H]1C(=O)N2C(C(=O)O)=C(/C=C/c3ccc([N+](=O)[O-])cc3[N+](=O)[O-])CS[C@H]12` [NITROCEFIN] returned an MIC with Escherichia coli [1] of 1.9 µg/mL (≈ 3.68 µM).
`CC(Cc1ccc(O)c(O)c1)C(C)Cc1ccc(O)c(O)c1` (centres undefined) [NORDIHYDROGUAIARETIC ACID] yielded a minimal inhibitory concentration (MIC) with Escherichia coli [15] of 512 µg/mL (≈ 1690 µM).
As to `Cc1onc(-c2ccccc2)c1C(=O)N[C@@H]1C(=O)N2[C@@H]1SC(C)(C)[C@@H]2C(=O)O` [OXACILLIN], the minimal inhibitory concentration (MIC) in the assay with Escherichia coli [1] stood at 1020 µg/mL (≈ 2550 µM).
For `O=c1[nH]c2ccccc2n1C1CCN(CCCC(c2ccc(F)cc2)c2ccc(F)cc2)CC1` [PIMOZIDE], in the assay with Escherichia coli [1], the lowest concentration to inhibit growth (MIC) was 92.3 µg/mL (≈ 200 µM).
Turning to `CC1=CC(=O)c2c(O)cccc2C1=O` [PLUMBAGIN], in the assay with Escherichia coli [15], the minimum inhibitory concentration (MIC) worked out at 128 µg/mL (≈ 680 µM).
The same measure, in the same setting: with `O=c1c(O)c(-c2ccc(O)c(O)c2)oc2cc(O)cc(O)c12` [QUERCETIN] the figure was 1020 µg/mL (≈ 3390 µM).
`Nc1ccnc2ccccc12` [QUINOLIN-4-AMINE] gave an MIC against Escherichia coli [14] of 14.4 µg/mL (≈ 100 µM).
`CN[C@H]1CC[C@@H](c2ccc(Cl)c(Cl)c2)c2ccccc21` [SERTRALINE] showed an MIC in the assay on Escherichia coli [18] of 32 µg/mL (≈ 104 µM).
With `CC(C)=CC[C@@H](O)C1=CC(=O)c2c(O)ccc(O)c2C1=O` [SHIKONIN], the minimum inhibitory concentration (MIC) against Escherichia coli [15] is 256 µg/mL (≈ 888 µM).
In the assay with Escherichia coli [1], `C[C@H]1[C@H](C)CC[C@]2(C(=O)O)CC[C@]3(C)C(=CC[C@@H]4[C@@]5(C)CC[C@H](O)C(C)(C)[C@@H]5CC[C@]43C)[C@H]12` [URSOLIC ACID] returned an MIC of 50 µg/mL (≈ 109 µM).

For the origin of these results see ChEMBL document CHEMBL5357045, “Development of pharmacophore models for AcrB protein and the identification of potential adjuvant candidates for overcoming efflux-mediated colistin resistance” (2024).
